# Compounds with a hit are over-represented: about 2% of the library has one in this group of screens.
# TDP2 inh – human TDP2 enzyme inhibitors, primary screen, biochemical, epi absorbance, recombinant enzyme; inhibition, % at 12.8 µM; T5PNP hydrolysis, p-nitrophenol absorbance 415 nm; 370,000 tested, 0.34% active; Tyrosyl-DNA phosphodiesterase 2 (Homo sapiens), O95551;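 active = inhibition above the mean of all tested compounds plus 3 SD, set per campaign, cut at about 25% in these data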;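 note: 0% = DMSO with enzyme and 100% = buffer with substrate but no TDP2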
# Target sequence (O95551 whole entry, looked up): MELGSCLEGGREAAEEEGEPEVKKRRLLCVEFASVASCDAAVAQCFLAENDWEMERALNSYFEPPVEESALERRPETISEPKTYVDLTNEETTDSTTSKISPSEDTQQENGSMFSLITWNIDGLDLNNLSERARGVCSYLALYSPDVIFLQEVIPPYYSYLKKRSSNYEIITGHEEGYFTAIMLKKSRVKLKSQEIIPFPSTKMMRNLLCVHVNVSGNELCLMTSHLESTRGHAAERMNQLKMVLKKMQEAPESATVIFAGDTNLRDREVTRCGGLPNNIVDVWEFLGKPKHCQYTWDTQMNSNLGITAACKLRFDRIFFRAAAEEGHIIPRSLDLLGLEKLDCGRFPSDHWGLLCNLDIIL
#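 test system = human TDP2 enzyme | input = TDP2 enzyme at 120 nM final | medium = 50 mM Tris-HCl pH 7.5 with Mg2+, KCl, DTT, BSA | also added = T5PNP substrate, 5 mM | times = 2 h at 37 °C | technique = epi absorbance | benchmarks = high control without enzyme, low control DMSO plus TDP2 | replication = each compound tested once, singlicate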
# MBD2 inh – inhibitors of MBD2 binding to methylated DNA, primary screen, biochemical, TR-FRET, DNA-binding domain, human; MBD2 binding to methylated oligonucleotide; inhibition, % at 4.4 µM; 370,000 tested, 0.31% active; in the data active = inhibition above about 13%
# LEDGF integ inh – blockers of LEDGF/p75-dependent integrase strand transfer – biochemical, TR-FRET, high throughput, primary screen; HIV-1 integrase (with human LEDGF/p75); AID 743269, 2014; inhibition, % at 3.7 µM; TR-FRET IN-LEDGF/p75 DNA integration, Eu/Cy5; 370,000 tested, 0.64% active;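 active = inhibition above the screen-wide mean plus 3 SD, cut at about 13% in these data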;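 note: signal is the Cy5 over europium emission ratio at 671 and 618 nm; 0% = plate median of compound wells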
# ARFGAP1 inhibitor – inhibitors of rat ARFGAP1 GAP activity, primary screen, biochemical, fluorescence polarization, GDP tracer; ADP-ribosylation factor GTPase-activating protein 1 (Rattus norvegicus), Q62848; inhibition, % at 16.5 µM; 360,000 tested, 0.26% active; Arfgap1-stimulated ARF1 GTP hydrolysis, GDP FP detection;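 active = inhibition above a per-plate limit, mean inhibition of low control wells plus 3 SD, cut at about 25% in these data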;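 note: 0% = DMSO wells with enzyme and 100% = wells lacking Arfgap1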
# Target sequence (Q62848 1-136 limits assumed): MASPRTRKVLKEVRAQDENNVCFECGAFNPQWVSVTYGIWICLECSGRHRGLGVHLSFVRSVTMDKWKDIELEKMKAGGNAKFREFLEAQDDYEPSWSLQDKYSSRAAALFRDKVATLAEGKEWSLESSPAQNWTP
#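 Assay system: Rat Arfgap1 GAP domain (His6, aa 1-136), purified enzyme | Buffer or medium: HEPES 25 mM pH 7.5, NaCl 150 mM, MgCl2, DTT | Schedule: GTP hydrolysis reaction 2 h at 25 °C | Signal: FP of antibody-bound GDP Alexa 633 tracer, ex 620/em 688 nm | Measure: Percent inhibition of Arfgap1-stimulated GTP hydrolysis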
# ASAP1 GAP inh – inhibitors of human ASAP1 ArfGAP activity, primary screen, biochemical, fluorescence polarization | Arf-GAP with SH3 domain, ANK repeat and PH domain-containing protein 1 (Homo sapiens), … | inhibition, % at 16.5 µM | ASAP1-stimulated ARF1 GTP hydrolysis, GDP FP detection | 360,000 tested, 0.19% active;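 note: 0% = vehicle with enzyme and substrate and 100% = no enzyme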
# UHRF1 binding – UHRF1 methylated DNA binding inhibitors, primary screen, counter-screen for MBD2 inhibitor project, biochemical, TR-FRET, human UHRF1, single concentration; inhibition, % at 4.4 µM; UHRF1 binding to methylated oligo; 370,000 tested, 0.75% active; E3 ubiquitin-protein ligase UHRF1 (Homo sapiens), Q96T88; AID 687016, 2013; in the data active = inhibition above about 21%;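 note: UHRF1 SRA domain binding a hemimethylated CpG hairpin DNA probe; 0% = median of test compound wells and 100% = reference inhibitor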
# TDP2 confirm – human TDP2 enzyme inhibitors, retest, confirmation, biochemical, epi absorbance, recombinant enzyme | shares compounds with TDP2 inh | inhibition, % at 12.8 µM | 1,100 tested, 22% active | absorbance read-out | AID 743263, 2014;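 note: 0% = vehicle with enzyme and 100% = no enzyme buffer only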
# * marks the source's active call; other numbers are inactive results; . = no result shown. Cut-off read from the data, not from the text of the source, unless noted: active = inhibition above about 25%; inactive = the rest.
SMILES,TDP2 inh,MBD2 inh,LEDGF integ inh,ARFGAP1 inhibitor,ASAP1 GAP inh,UHRF1 binding,TDP2 confirm
CCn1cc(CCCC(=O)NCc2ccccc2OC)c2ccccc21,-26,-4,5,4,-4,1,.
COCCCN1C(=O)[C@H](CC(=O)NCCCN2CCCC2=O)[C@]2(C(=O)OC)CCCCC=C12,-5,-6,5,.,.,-2,.
COc1ccc(-c2cc(-c3ccc(O)cc3)nc(N)c2C#N)cc1,-8,-3,-2,3,1,0,.
COC(=O)c1cc(NC(=O)c2cc3ccccc3o2)cc(C(=O)OC)c1,26*,-7,2,-6,9,-1,1
Cc1nn2c(=O)cc(CSc3ccccc3NC(=O)c3ccccc3)nc2s1,26*,1,-1,1,0,-2,-5
CCOC(=O)C(Cc1ccccc1)P(=O)(OCC)OCC (centres undefined),2,7,-2,.,.,-1,.
O=C(O)CCCNc1cc(N2CCN(C(=O)c3ccco3)CC2)c2noc3c2c1C(=O)c1ccccc1-3,30*,-13,4,14,13,-2,27*
COc1cc2c(cc1OC)-c1cc3ccc4c(c3c[n+]1CC2)OCO4,26*,-23,5,0,11,-67,9
CCN(Cc1cn(Cc2ccccc2)nn1)S(=O)(=O)c1ccc(N2CCCC2)cc1Br,4,1,0,.,.,-3,.
O=C(Cc1ccccc1)NNC(=O)c1cccs1,0,7,0,2,-1,10,.
CC(=O)N1c2ccc(S(=O)(=O)NCC3CCC(C(=O)N4CCC(C)CC4)CC3)cc2CC1C (centres undefined),28*,2,3,-4,0,-1,-2
CC(C)N1CCc2c(sc(NC(=O)c3ccc(S(=O)(=O)N4CCOCC4)cc3)c2C(N)=O)C1,-14,-6,1,1,-2,-8,.
COc1ccc(N2CCN(CCNS(=O)(=O)c3ccc(Br)s3)CC2)cc1,8,4,-4,.,.,1,.
COc1ccc(-c2c(C)n([O-])c(C)c(-c3ccccc3)[n+]2=O)cc1OC,6,-4,1,-4,-5,-3,.
CCOc1ccc(-n2c(SCC(=O)Nc3cc4oc5ccccc5c4cc3OC)nnc2-c2cccc(Cl)c2)cc1,-4,-2,4,.,.,1,.
CC(=O)Oc1c(/C=C(\C#N)C(N)=O)[nH]c2ccccc12,32*,-7,8,5,3,-15,-1
CCCCn1c(N)c(N(CC(C)C)C(=O)c2ccc(COc3ccccc3)o2)c(=O)[nH]c1=O,8,3,0,-14,-9,0,.
c1ccc(CN2CCN(Cc3c[nH]c4ccccc34)CC2)cc1,1,2,3,4,-3,0,.
Cc1c(C(=O)NCCN2CCOCC2)oc2ccccc12,0,-3,5,4,5,3,.
C[C@]12CCC(=O)C=C1CC[C@@H]1[C@@H]2CC[C@@]2(C)[C@H]1CC[C@]2(O)C(=O)CO,-2,-5,1,-2,-6,-1,.
COC(=O)CCC(=O)OC1(C)C(=O)C=C2C=C(C3CC3)N(Cc3ccccc3)C=C2C1=O (centres undefined),26*,-6,2,-3,0,-2,7
COc1ccc(/C=C/S(=O)(=O)NCc2ccccc2)c(CNC(=O)OC(C)(C)C)c1,-7,2,3,.,.,2,.
CSCC(C)N1CCC(n2nccc2NC(=O)CCCc2ccccc2)CC1 (centres undefined),-8,10,-1,-3,5,1,.
COCN(C#N)c1nc(N(C)C)nc(N(C)C)n1,29*,0,2,-5,11,45*,4
O=C(O)CC1(CC(=O)Nc2ccc(F)cc2F)CCCCC1,-3,0,1,2,-3,-1,.
SMILES,TDP2 inh,MBD2 inh,LEDGF integ inh,ARFGAP1 inhibitor,ASAP1 GAP inh,UHRF1 binding,TDP2 confirm
Cc1nnc(SCc2ccccc2)n(N)c1=O,58*,2,0,-10,-7,2,-4
CCOC(=O)[C@]12CCCCC/C=C\1N(Cc1ccc(OC)cc1)C(=O)[C@H]2CC(=O)N1CCN(C(=O)c2ccco2)CC1,16,0,-5,.,.,-1,.
O=C1NNC(c2ccccc2)=N/C1=C\c1ccccc1Cl,56*,-5,5,8,10,-4,62*
O=c1[nH]c2c(s1)C(c1ccco1)C1C3CCC(C3)C1S2 (centres undefined),34*,5,7,5,-10,3,7
O=C(NC1CC2CCCC(C1)N2C(=O)Nc1cccc(F)c1)C1CC1 (centres undefined),28*,-2,-1,-6,-8,-2,13
Cc1c(C(c2cc(O)ccc2Cl)c2c(C)n(C)n(-c3ccccc3)c2=O)c(=O)n(-c2ccccc2)n1C,29*,0,0,7,-8,0,12
OCCNc1ncnc2c1sc1nc(N3CCOCC3)c3c(c12)CCC3,27*,2,0,-15,0,1,-4
O=C(NCCc1ccccc1)OCc1cn(-c2ccc(F)cc2)nn1,6,-5,-5,.,.,-1,.
COC(=O)CCC(=O)OC1(C)C(=O)C=C2C=C(C3CC3)N(CC3CC3)C=C2C1=O (centres undefined),28*,-4,9,5,2,3,12
S=C(Nc1ccc2nc(-c3ccccn3)c(-c3ccccn3)nc2c1)N1CCOCC1,31*,-1,26*,9,-4,10,0
COc1cc(NC(=O)C(OC(=O)CNC(=O)c2ccccc2)c2ccccc2)cc(C(F)(F)F)c1 (centres undefined),3,-4,-2,.,.,-1,.

# Screens as filed in PubChem BioAssay.
